This is a sample that favours compounds with a hit; in the whole collection about 2% have one here.
DENV2 CPE: inhibitors of DENV2 cytopathic effect, primary screen, cell-based, plate reader, single concentration. DENV2-infected cells, cytopathic effect rescue. CPE inhibition, % at 9.99 µM. hit rate 1.7% among 350,000; in the data active means CPE inhibition above about 20%, passing the limit was not always enough; inconclusive means no clear call, values can overlap the other calls; tested in BHK-21 cells
XiGFP reactiv: activators of inactive X chromosome reactivation, primary screen, imaging, XiGFP fibroblasts, GFP high-content imaging, set 2; XiGFP mouse fibroblasts, % GFP-positive cells imaging, 3 d; cells co-treated with 5-aza-dC sensitizer; scaled so ellipticine positive control = 100%; activation, % at 7.58 µM; hit rate 0.055% among 360,000;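 active means mean normalized replicate activation at least 10% and every replicate at or above 10%; inconclusive means only one of the two criteria met; inactive means mean below 10% and not all replicates reach 10%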
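Material: SV40-immortalized XiGFP fibroblast cells, line 68-5-11 | Buffer or medium: DMEM containing 5-aza-dC | Dosing: One concentration, pinned | Times: 3 d treatment, 15 min room-temperature fixation | Controls: Ellipticine 6 µM positive control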
S100A4 inh HTS: inhibitors of S100A4-myosin IIA peptide binding, primary screen, biochemical, fluorescence polarization, TAMRA-MyoIIA peptide; Protein S100-A4 (Homo sapiens), P26447; inhibition, % at 10.7 µM; hit rate 0.14% among 360,000; AID 652163, 2013;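 active means mean inhibition of at least 70% across replicates, with every replicate also reaching that level; inconclusive means mean inhibition reaches 70% but some replicates fall short; inactive means mean inhibition below 70%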
Target sequence (P26447 whole entry, looked up): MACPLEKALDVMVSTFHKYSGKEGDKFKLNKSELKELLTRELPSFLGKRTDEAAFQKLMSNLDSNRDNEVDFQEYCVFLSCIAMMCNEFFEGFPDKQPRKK
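Assay system: human S100A4 monomer with TAMRA-labelled myosin IIA peptide / Buffer or medium: Calcium-containing HEPES buffer, pH 7.2 / Reagent: TAMRA-labelled myosin IIA heavy-chain peptide probe, 5 nM / Compound: one dose per compound / Timing: polarization read 5 min after assay mix addition, stable 5–60 min / Benchmarks: neutral control DMSO, positive control TFP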
E-selectin induc: E-selectin induction in HUVECs, primary screen, imaging, HUVEC, immunofluorescence imaging, single point; P16581; normalized: neutral wells 0, TNF-alpha wells 100; activation, % at 7.58 µM; hit rate 0.37% among 260,000; AID 686992, 2013;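 active means mean E-selectin-positive cell signal at least 10% of the positive control, reached in at least 60% of replicates, without over 20% cell loss; inconclusive means no rule given, readout overlaps actives, possibly toxicity-flagged; inactive means the rest, including those meeting only one limit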
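Material: HUVEC primary endothelial cells; Amount: 3,000 cells per well; Dosing: single concentration; Medium: EGM-2 growth medium on 0.1% gelatin-coated wells; Read-out basis: percent E-selectin-positive cells; Signal: immunofluorescence imaging; Control set: TNF-alpha, DMSO.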
A number is an active result; - = inactive; ? = inconclusive; . = no result given.

SMILES | DENV2 CPE | XiGFP reactiv | S100A4 inh HTS | E-selectin induc
CN(C)CCNc1nc2sc3c(c2c(=O)n1-c1ccc(F)cc1)CCCCC3 | 26 | - | - | -
O=C(COC(=O)C1CCN(S(=O)(=O)c2ccc(Cl)c(C(F)(F)F)c2)CC1)NCc1ccco1 | ? | - | - | -
Cn1nc(C(=O)N2CCN(c3ccccc3)CC2)c2c1-c1ccccc1S(=O)(=O)C2 | - | - | - | .
CCCCC1(CO)C(=O)N(c2ccccc2)N(c2ccccc2)C1=O | - | - | - | -
O=C1[C@H]2[C@@H](c3ccccc3)N[C@]3(CCCN(Cc4ccc(Cl)cc4)C3=O)[C@H]2C(=O)N1Cc1ccccc1 | 44.2 | - | - | -
S=C1N(c2ccccc2)C(c2ccc(Br)cc2)N2CCCN12 (stereo not drawn) | 42 | - | - | -
Cc1ccc(C)c(NC(=O)C2CCCN(S(=O)(=O)c3c(C)noc3/C=C/N(C)C)C2)c1 (stereo not drawn) | - | - | 121.8 | .
CCCC#Cc1ccc2c(c1)O[C@@H](CN(C)C(=O)c1ccccc1)[C@@H](C)CN([C@H](C)CO)S2(=O)=O | - | - | - | 96
CC(C)COC(=O)N(C)C[C@H]1OCc2ccccc2-c2c(n(C)c3ccccc23)C(=O)N([C@H](C)CO)C[C@H]1C | . | - | . | .
CC(C)[C@H](NC(=O)c1ccc(Cl)c(Cl)c1)C(=O)N1CCC[C@H]1C(=O)NCCc1ccccc1Cl | 23 | - | - | -
CC(=O)NC(CC(=O)NCCc1ccccc1)c1ccccc1 (stereo not drawn) | - | - | - | .
CCC(=O)NC[C@@H]1[C@@H](c2ccc(-c3ccc(OC)cc3)cc2)[C@@H](CO)N1C(C)=O | 42.1 | - | - | -
CCCC(=O)Nc1ccc2c(c1)C(=O)N(C)[C@H]1CC[C@H](CC(=O)NCc3ccccc3)O[C@H]1CO2 | - | - | - | -
COc1ccccc1NC(=O)N1CCCCN2[C@H](C1)[C@@H](c1ccc(-c3cccc(C)c3)cc1)[C@@H]2CO | - | - | - | -
CC(C)c1cc(CNC(=O)CCc2nnc(CCCc3ccccc3)o2)on1 | - | - | - | -
CCOC(=O)c1c(C)[nH]c(C(=O)C(C)OC(=O)c2cnc(C)cn2)c1C (stereo not drawn) | - | - | - | .
C[C@H](CO)N1C[C@H](C)[C@@H](CN(C)Cc2ccc(C(=O)O)cc2)Oc2c(NC(=O)Nc3ccccc3)cccc2C1=O | 30 | - | - | -
CC=Cc1ccc2n(c1=O)C[C@@H]1[C@@H](CO)[C@H](C(=O)NCC)[C@H]2N1C(=O)c1ccccc1 (mixture of isomers) | - | - | - | -
O=C(COC(=O)c1ccccc1O)NC1CCCc2ccccc21 (stereo not drawn) | - | - | - | -
COCC(=O)N(C)C[C@@H]1Oc2ncc(C#CC(C)(C)O)cc2C(=O)N([C@@H](C)CO)C[C@@H]1C | 24 | - | - | -
CC(C)CC#Cc1cnc2c(c1)C(=O)N([C@H](C)CO)C[C@@H](C)[C@H](CN(C)C(=O)c1ccc3c(c1)OCO3)O2 | - | - | - | 74.5
C[C@@H]1CN([C@@H](C)CO)C(=O)Cc2cc(NS(=O)(=O)c3cccs3)ccc2O[C@H]1CN(C)S(=O)(=O)c1ccccc1 | 78 | - | - | -
CCOC(=O)C1CCN(c2nc(-c3ccc(C)cc3)nc3ccccc23)CC1 | - | - | - | .
O=C(C1CCCCC1)N1CC2(C1)[C@H](c1ccccc1)[C@H](CO)N2Cc1cncnc1 | 40 | - | - | -
C[C@@H]1CN([C@H](C)CO)C(=O)c2cc(NS(=O)(=O)c3ccc(F)cc3)ccc2O[C@@H](C)CCCCO[C@@H]1CN(C)S(=O)(=O)c1cccs1 | - | - | - | .
O=[N+]([O-])c1ccc(N=Nc2ncc[nH]2)cc1 | - | - | - | 30
C[C@H]1CN([C@@H](C)CO)C(=O)c2cc(/C=C/c3ccccc3)cnc2O[C@H]1CN(C)C(=O)C1CCCCC1 | - | - | - | -
C[C@H](CO)N1C[C@H](C)[C@H](CN(C)Cc2ccc(C(=O)O)cc2)Oc2c(NC(=O)Nc3ccc(C(F)(F)F)cc3)cccc2C1=O | . | - | . | .
CCS(=O)(=O)N[C@@H]1C=C[C@H](CC(=O)Nc2ccc(-c3ccccc3)cc2)O[C@@H]1CO | 70 | - | - | -
O=C(c1ccccc1)c1c2c(cc3sc4ccccc4[n+]13)-c1cccc3cccc-2c13 | . | 73 | . | 179

Screens as filed in PubChem.
